Measurements from ChEMBL document CHEMBL4041508, “Synthesis and biological evaluation of chemical tools for the study of Dolichol Linked Oligosaccharide Diphosphatase (DLODP)” (Eur J Med Chem, 2017).
Active and inactive are the calls of the source. The calls are words filed in the database; no cut-off is given here.

Columns and labels:
Homo sapiens [1] = species on record: Homo sapiens; assay: Inhibition of DLODP in human HepG2 microsomal membrane assessed as reduction in [3H]OSP production at 3 mM using Glc3-0[3H]Man9-5GlcNAc2-PP-dolichol as substrate at pH 5.5 measured after 20 to 60 mins by scintillation counting; assay type: cell membranes
[2] = Inhibition of DLODP in human HepG2 microsomal membrane assessed as reduction in [3H]OSP production using Glc3-0[3H]Man9-5GlcNAc2-PP-dolichol as substrate at pH 5.5 measured after 20 to 60 mins by scintillation counting; assay type: cell membranes
Homo sapiens [3] = species on record: Homo sapiens; assay: Inhibition of DLODP in human HepG2 microsomal membrane assessed as reduction in [3H]OSP production at 50 mM using Glc3-0[3H]Man9-5GlcNAc2-PP-dolichol as substrate at pH 5.5 measured after 20 to 60 mins by scintillation counting; assay type: cell membranes
Homo sapiens [4] = species on record: Homo sapiens; assay: Inhibition of DLODP in human Caco2 microsomes assessed as reduction in OSP production at higher concentration using Glc3-0[3H]Man9-5GlcNAc2-PP-dolichol as substrate measured after 20 to 60 mins by scintillation counting
Procedure, shortened: (§1)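 Cells grown in RPMI 1640 with 10% fetal calf serum and 1% penicillin/streptomycin, plus 1% non-essential amino acids for Caco-2 TC7, for 8 days before total membrane preparation. Assay uses 20 µg membrane protein in standard mix (100 mM MES pH 5.5, 1 mM CoCl2, 0.1% NP-40) with added inhibitor, 37 °C. Radioactivity in OSP and neutral oligosaccharides separated by ion exchange, counted by scintillation.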

Homo sapiens [5] = species on record: Homo sapiens; assay: Inhibition of DLODP in human HepG2 microsomes assessed as reduction in neutral oligosaccharide production at low concentration using Glc3-0[3H]Man9-5GlcNAc2-PP-dolichol as substrate measured after 20 to 60 mins by scintillation counting; procedure, shortened: as §1
Homo sapiens [6] = species on record: Homo sapiens; assay: Inhibition of DLODP in human HepG2 microsomes assessed as reduction in OSP production at higher concentration using Glc3-0[3H]Man9-5GlcNAc2-PP-dolichol as substrate measured after 20 to 60 mins by scintillation counting; procedure, shortened: as §1
Homo sapiens [7] = species on record: Homo sapiens; assay: Inhibition of DLODP in human Caco2 microsomes assessed as reduction in neutral oligosaccharide production at low concentration using Glc3-0[3H]Man9-5GlcNAc2-PP-dolichol as substrate measured after 20 to 60 mins by scintillation counting; procedure, shortened: as §1

Structure (SMILES) | IC50 [2] [µM] | inhibition (Homo sapiens [3]) | also measured
CCCOP(=O)(O)O | – | – | inhibition (Homo sapiens [1]): inactive
O=[N+]([O-])c1ccc(OP(=O)(O)Oc2ccc([N+](=O)[O-])cc2)cc1 | 1200 | – | –
CC(C)O | – | Active | –
CO[C@@H]1O[C@H](CO)[C@@H](O)[C@H](O)[C@@H]1O | – | 10% | –
O=[N+]([O-])c1ccc(OP(=O)(O)O)cc1 [p-NITROPHENYLPHOSPHATE] | 4200 | – | –
OC[C@H]1OC(O)[C@@H](O)[C@@H](O)[C@@H]1O (stereo not given in full) | – | inactive | –
O=P(O)(O)CP(=O)(O)O | – | – | inhibition (Homo sapiens [1]): inactive
CC(=O)N[C@@H]1[C@@H](O)[C@H](O[C@@H]2O[C@H](CO)[C@@H](O)[C@H](O)[C@H]2NC(C)=O)[C@@H](CO)O[C@@H]1O | – | < 10% | –
CC(=O)N[C@H]1[C@@H](O[P@@](=O)(O)O[P@@](=O)(O)OC[C@H]2O[C@@H](n3ccc(=O)[nH]c3=O)[C@H](O)[C@@H]2O)O[C@H](CO)[C@@H](O)[C@@H]1O | – | – | inhibition (Homo sapiens [1]): inactive
CC(C)=CCC/C(C)=C/CC/C(C)=C/CC/C(C)=C/CC/C(C)=C/CC/C(C)=C/CC/C(C)=C/CC/C(C)=C/CC/C(C)=C/COP(=O)(O)OP(=O)(O)O | 4.7 | – | –
CC(=O)N[C@@H]1[C@@H](O)[C@H](O[C@@H]2O[C@H](CO)[C@H](O)[C@H](O)[C@H]2O)[C@@H](CO)O[C@@H]1O | – | inactive | –
CC(=O)N[C@@H]1[C@@H](O)[C@H](O)[C@@H](CO)O[C@@H]1O | – | inactive | –
CC(C)=CCC[C@H](C)CCOP(=O)(O)CP(=O)(O)O | 700 | – | –
CC(=O)N[C@@H]1[C@@H](O)[C@H](O[C@@H]2O[C@H](CO)[C@@H](O)[C@H](O)[C@@H]2O)[C@@H](CO)O[C@@H]1O | – | 30% | –
CO[C@H]1O[C@H](CO)[C@@H](O)[C@H](O)[C@@H]1O | – | inactive | –
CC(=O)N[C@H]1[C@@H](OP(=O)(O)O)O[C@H](CO)[C@@H](O)[C@@H]1O | > 3000 | – | inhibition (Homo sapiens [4]): Active; inhibition (Homo sapiens [5]): Active; inhibition (Homo sapiens [6]): Active; inhibition (Homo sapiens [7]): Active
